Measurements reported in ChEMBL document CHEMBL4619740, “Chalcones bearing a 3,4,5-trimethoxyphenyl motif are capable of selectively inhibiting oncogenic K-Ras signaling” (Bioorg Med Chem Lett, 2020).
Active and inactive are the calls of the source. No cut-off for these calls is given here.

Assays:
GTPase KRas = GTPase KRas (Homo sapiens, UniProt P01116, G12V); experiment: Inhibition of GFP-tagged KRAS G12V mutant (unknown origin) expressed in MDCK cells cotransfected with mCherry-CAXX assessed as increase in KRAS G12V-plasma membrane dissociation incubated for 48 hrs by quantitative confocal microscopic method; type: cell-based
Chain of GTPase KRas (P01116 whole entry G12V): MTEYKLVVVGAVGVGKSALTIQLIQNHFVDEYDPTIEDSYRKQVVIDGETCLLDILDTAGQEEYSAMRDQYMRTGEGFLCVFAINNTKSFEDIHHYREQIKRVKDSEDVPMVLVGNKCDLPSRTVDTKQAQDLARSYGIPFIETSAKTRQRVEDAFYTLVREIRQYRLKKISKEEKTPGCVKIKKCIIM
How it was run: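 MDCK cells stably co-expressing mGFP-K-RasG12V and mCherry-CAAX (endomembrane marker) treated with a range of compound concentrations for 48h. Cells fixed in 4% paraformaldehyde, imaged by confocal microscopy. PM dissociation scored as the fraction of mCherry-CAAX co-localized with GFP-K-RasG12V (Manders coefficient). IC50 estimated from dose-response plots from three independent experiments.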

[1] = target: GTPase KRas (Homo sapiens) (UniProt P01116); experiment: Inhibition of KRAS in human NCI-H358 cells assessed as MARCK phosphorylation level at 5 uM incubated for 48 hrs by Western blot analysis (reference value: 1.00 +/- 0.39); type: cell-based
Chain of GTPase KRas (Homo sapiens) (P01116 whole entry, looked up): as the sequence (P01116 whole entry G12V) above, with V12G counted along it

[2] = target: GTPase KRas (Homo sapiens) (UniProt P01116); experiment: Inhibition of KRAS in human NCI-H358 cells assessed as MARCK phosphorylation level at 25 uM incubated for 48 hrs by Western blot analysis (reference value: 1.00 +/- 0.39); type: cell-based
[3] = test system: GTPase KRas (Homo sapiens), P01116 [G12V]; experiment: Inhibition of GFP-tagged KRAS G12V mutant (unknown origin) expressed in MDCK cells assessed as MARCK phosphorylation level at 1 uM incubated for 48 hrs by Western blot analysis (reference value: 1.00 +/- 0.13); type: cell-based
Chain of GTPase KRas (Homo sapiens), P01116 [G12V] (P01116 whole entry G12V): as the sequence (P01116 whole entry G12V) above

[4] = test system: GTPase KRas (Homo sapiens), P01116 [G12V]; experiment: Inhibition of GFP-tagged KRAS G12V mutant (unknown origin) expressed in MDCK cells assessed as MARCK phosphorylation level at 5 uM incubated for 48 hrs by Western blot analysis (reference value: 1.00 +/- 0.13); type: cell-based
[5] = test system: GTPase KRas (Homo sapiens), P01116 [G12V]; experiment: Inhibition of GFP-tagged KRAS G12V mutant (unknown origin) expressed in MDCK cells assessed as increase in MARCK phosphorylation level incubated for 48 hrs by Western blot analysis
[6] = target: GTPase KRas (Homo sapiens) (UniProt P01116); experiment: Inhibition of KRAS in human NCI-H358 cells assessed as MARCK phosphorylation level at 1 uM incubated for 48 hrs by Western blot analysis (reference value: 1.00 +/- 0.39); type: cell-based
[7] = test system: GTPase KRas (Homo sapiens), P01116 [G12V]; experiment: Inhibition of GFP-tagged KRAS G12V mutant (unknown origin) expressed in MDCK cells assessed as MARCK phosphorylation level at 10 uM incubated for 48 hrs by Western blot analysis (reference value: 1.00 +/- 0.13); type: cell-based
[8] = test system: GTPase KRas (Homo sapiens), P01116 [G12V]; experiment: Inhibition of GFP-tagged KRAS G12V mutant (unknown origin) expressed in MDCK cells assessed as reduction in Akt phosphorylation level incubated for 48 hrs by Western blot analysis; type: cell-based
How it was run: (§1)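 MDCK cells stably expressing GFP-tagged K-RasG12V or H-RasG12V treated 48 h; lysates immunoblotted with anti-ppERK or anti-pAkt (S473) antibodies, total ERK and Akt as loading controls. Quantified as means ± S.E.M. of three independent experiments versus DMSO-treated cells; one-way ANOVA.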

[9] = test system: GTPase KRas (Homo sapiens), P01116 [G12V]; experiment: Inhibition of GFP-tagged KRAS G12V mutant (unknown origin) expressed in MDCK cells assessed as reduction in ERK phosphorylation level incubated for 48 hrs by Western blot analysis; type: cell-based; how it was run: as §1
[10] = test system: GTPase HRas (Homo sapiens), P01112 [G12V]; experiment: Inhibition of GFP-tagged HRAS G12V mutant (unknown origin) expressed in MDCK cells assessed as reduction in Akt phosphorylation level incubated for 48 hrs by Western blot analysis; type: cell-based; how it was run: as §1
Chain of GTPase HRas (Homo sapiens), P01112 [G12V] (P01112 whole entry G12V): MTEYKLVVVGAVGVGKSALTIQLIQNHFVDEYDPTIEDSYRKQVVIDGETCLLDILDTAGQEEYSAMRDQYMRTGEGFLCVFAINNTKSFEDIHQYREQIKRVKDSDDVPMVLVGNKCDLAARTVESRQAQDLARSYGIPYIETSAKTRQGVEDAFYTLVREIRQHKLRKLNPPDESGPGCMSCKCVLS

[11] = target: GTPase KRas (Homo sapiens) (UniProt P01116); experiment: Inhibition of KRAS in human NCI-H358 cells assessed as MARCK phosphorylation level at 10 uM incubated for 48 hrs by Western blot analysis (reference value: 1.00 +/- 0.39); type: cell-based
[12] = test system: GTPase KRas (Homo sapiens), P01116 [G12V,S181A]; experiment: Inhibition of GFP-tagged KRAS G12V/S181A mutant (unknown origin) expressed in MDCK cells cotransfected with mCherry-CAXX assessed as reduction in KRAS G12V-plasma membrane dissociation incubated for 48 hrs by quantitative confocal microscopic method; type: cell-based
Chain of GTPase KRas (Homo sapiens), P01116 [G12V,S181A] (P01116 1-164 with tags or gaps G12V,S181A): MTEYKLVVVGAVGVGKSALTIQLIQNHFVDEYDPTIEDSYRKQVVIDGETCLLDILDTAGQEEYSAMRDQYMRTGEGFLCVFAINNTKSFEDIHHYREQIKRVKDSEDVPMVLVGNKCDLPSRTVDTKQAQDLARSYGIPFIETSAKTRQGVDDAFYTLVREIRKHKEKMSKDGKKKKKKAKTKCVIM

[13] = test system: GTPase HRas (Homo sapiens), P01112 [G12V]; experiment: Inhibition of GFP-tagged HRAS G12V mutant (unknown origin) expressed in MDCK cells cotransfected with mCherry-CAXX assessed as effect on HRAS G12V-plasma membrane dissociation incubated for 48 hrs by quantitative confocal microscopic method; type: cell-based
How it was run: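 MDCK cells stably co-expressing mGFP-RasG12V (K- or H-) and mCherry-CAAX endomembrane marker treated with a range of concentrations for 48 h, fixed in 4% paraformaldehyde, imaged by quantitative confocal microscopy. Fraction of mCherry-CAAX co-localized with GFP-Ras by Manders coefficient; IC50 for PM dissociation estimated from dose-response plots of three independent experiments.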

[14] = test system: GTPase KRas (Homo sapiens), P01116 [G12V]; experiment: Inhibition of GFP-tagged KRAS G12V mutant (unknown origin) expressed in MDCK cells assessed as MARCK phosphorylation level at 25 uM incubated for 48 hrs by Western blot analysis (reference value: 1.00 +/- 0.13); type: cell-based
[15] = test system: GTPase HRas (Homo sapiens), P01112 [G12V]; experiment: Inhibition of GFP-tagged HRAS G12V mutant (unknown origin) expressed in MDCK cells assessed as reduction in ERK phosphorylation level incubated for 48 hrs by Western blot analysis; type: cell-based; how it was run: as §1
[16] = target: GTPase KRas (Homo sapiens) (UniProt P01116); experiment: Inhibition of KRAS in human NCI-H358 cells assessed as increase in MARCK phosphorylation level incubated for 48 hrs by Western blot analysis

`COc1cc(/C=C/C(=O)c2ccccn2)cc(OC)c1OC` was tested, and the IC50 (GTPase KRas) was 53 µM.

Work on `COc1ccc(C(=O)/C=C/c2cc(OC)c(OC)c(OC)c2)cc1` yielded an IC50 (GTPase KRas) of 8.29 µM.

With `COc1cc(/C=C/C(=O)c2ccc(N)cc2)cc(OC)c1OC` the IC50 (GTPase KRas) was 9.17 µM.

Compound `COc1cc(C(=O)/C=C/c2c(F)cccc2F)cc(OC)c1OC` has an IC50 (GTPase KRas) of 7.49 µM.

For `COc1cc(/C=C/C(=O)c2c(F)cccc2F)cc(OC)c1OC`, the IC50 (GTPase KRas) was 8.2 µM.

Compound `COc1cc(/C=C/C(=O)c2ccc(F)cc2)cc(OC)c1OC` has an IC50 (GTPase KRas) of 15.9 µM.

`COc1cc(/C=C/C(=O)c2ccc([N+](=O)[O-])cc2)cc(OC)c1OC` showed a fold change (FC) [1] of 1.92, a fold change (FC) [2] of 2.65 and a fold change (FC) [3] of 1.31. The fold change (FC) [4] was 1.76, the IC50 (GTPase KRas) was 7.01 µM and the inhibition [5] was “Dose-dependent effect”. The fold change (FC) [6] was 1.89, the fold change (FC) [7] was 2.85 and the inhibition [8] was “Active”. For the same compound, the inhibition [9] was “Active”, the inhibition [10] was “inactive” and the fold change (FC) [11] was 2.57. The inhibition [12] was “inactive”, the inhibition [13] was “inactive” and the fold change (FC) [14] was 2.8. The inhibition [15] was “inactive” and the inhibition [16] was “Dose-dependent effect”.

`COc1cc(C(=O)/C=C/c2ccc([N+](=O)[O-])cc2)cc(OC)c1OC` showed an IC50 (GTPase KRas) of 8.2 µM.

`COc1cc(/C=C/C(=O)c2ccc(Br)cc2)cc(OC)c1OC` was tested, and the IC50 (GTPase KRas) was 24.6 µM.

With `COc1cc(/C=C/C(=O)c2ccc(N(C)C)cc2)cc(OC)c1OC` the IC50 (GTPase KRas) was 7.42 µM and the inhibition [13] was “inactive”.
